NF-kB neuron act: activators of NF-kB expression in neurons, primary screen, cell-based, HTS; AID 1239, 2008; human neuronal cells, NF-kB reporter expression; hits give high values; 190,000 tested, 1.6% active; fold change at 12.5 µM; in the data active = fold change above about 3.3
APP 5'UTR act: activators of APP 5'UTR luciferase reporter, primary screen, SH-SY5Y cells; AID 1276, 2008; 190,000 tested, 1% active; activation, % at 2 µM; SH-SY5Y APP 5'UTR luciferase reporter, luminescence; zero percent = DMSO vehicle wells;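 active = activation above a set limit, based on mean plus 3 SD of controls, cut at about 140% in these data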
AHR activator: AHR activators, primary screen, cell-based, luminescence, luciferase reporter, human; AHR-responsive luciferase reporter cells; activation, % at 5 µM; 320,000 tested, 2.5% active; in the data active = activation above about 47%
MDM2 E3 inh: MDM2-luciferase reporter signal enhancers, primary screen, MDM2 E3 ligase inhibitor project, cell-based, luminescence, 1536-well | cell-based MDM2 ubiquitination luciferase reporter, 2 h; 0 = plate control, 100 = twice control, blank-subtracted | 210,000 tested, 0.11% active | E3 ubiquitin-protein ligase Mdm2 (Homo sapiens), Q00987 | signal enhancement, % at 5 µM;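 active = signal enhancement of 30% or more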;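 also: luminescence tracks abundance of the self-degrading MDM2-luciferase fusion protein; higher signal means inhibition of MDM2 E3 ligase activity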
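Assay system: stable mammalian line carrying autodegrading MDM2–luciferase fusion reporter; amount: 2000 cells seeded into each well; buffer or medium: DMEM; benchmarks: plate control and blank wells; signal: luciferase luminescence; timing: 2 h compound exposure at 37 °C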
STAT1 activator: STAT1 signaling activators, primary screen, cell-based, HTS, luciferase reporter; 200,000 tested, 2.6% active; activation (% of control), % at 5.5 µM; NIH 3T3 STAT1-luciferase reporter, IFN-gamma, luminescence; 100% = IFN-gamma alone, no compound;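 active = activation above the screen-wide mean activation plus 3 SD, cut at about 130% in these data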
PERK inhibitor: block of dimerizer-induced PERK translation repression, primary screen, PERK inhibitor project, CHO PERK-DD cells, SEAP luminescence, HTS | 220,000 tested, 0.17% active | CHO PERK-DD fusion, SEAP luminescence translation reporter | AID 1416, 2008 | inhibition, % at 5.6 µM;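 active = inhibition above the mean inhibition of all tested compounds plus 3 SD, set separately per screening campaign, cut at about 2.9% in these data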;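 also: PERK kinase domain activated by AP20187 dimerizer at 100 nM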
Hits are given with their value; i = inactive; nt = no result given. Compounds with a hit are over-represented: about 4.5% of the library has one in this group of screens.

SMILES	NF-kB neuron act	APP 5'UTR act	AHR activator	MDM2 E3 inh	STAT1 activator	PERK inhibitor
Cc1cccc(NC(=O)c2c(C)nc3ccccn23)c1	i	i	i	nt	i	i
O=C(Oc1ccc2cc(Br)ccc2c1)N1CCCCCC1	i	i	i	i	131	i
O=C(COC(=O)[C@@H]1CCCN1C(=O)c1cccs1)Nc1ccc(Br)cc1	nt	nt	i	nt	nt	nt
CC(=O)N1CCN(c2ccccc2NC(=O)c2cc(Br)ccc2Cl)CC1	i	i	i	i	i	i
Cn1c(O)c(C2=c3ccccc3=NC2=O)sc1=Nc1ccc(Cl)cc1	5.15	i	55.9	i	i	i
CCn1cnc2c(NCCc3cccnc3)nc(C#N)nc21	nt	nt	71	nt	nt	nt
COc1ccc(CCN2C(=O)CS/C2=N\NC(=O)c2cccs2)cc1OC	i	i	69.1	i	i	i
CN(c1cccc(NC(=O)Nc2cccc(Cl)c2)c1)S(C)(=O)=O	i	i	77	i	i	i
Cc1ccc(-n2c(=S)[nH]c3c(oc4ccccc43)c2=O)cc1C	i	i	i	i	i	i
Cc1cc(Br)cc(C)c1OCCCCN(C)C	i	i	i	i	i	i
Cc1nc2ccc(NC(=O)c3ccc(Cl)c(NC(=O)c4cccs4)c3)cc2s1	i	i	i	i	i	i
N#C/C(=C/c1ccc(-c2cc(C(=O)O)cc(C(=O)O)c2)o1)c1nc2ccccc2s1	i	i	i	i	i	i
CCc1ccccc1NC(=O)c1ccc(-c2csc(C)n2)cc1	nt	nt	i	nt	nt	nt
O=c1ccccn1CCOc1ccc(Cl)cc1	nt	nt	i	i	nt	i
CC(=O)NCCc1cc2ccc(C)c(C)c2[nH]c1=O	i	i	i	i	i	i
O=C(Cc1cccs1)NCc1ccccc1	i	i	i	i	i	i
O=C(Nc1cccc(NC(=O)c2nccc3ccccc23)c1)c1ccco1	nt	nt	102	nt	nt	nt
COc1ccc(N(CC(=O)Nc2cc(Cl)ccc2C)S(=O)(=O)c2c(C)n[nH]c2C)cc1	nt	nt	i	nt	nt	nt
Cc1cc(C(=O)CN2CCCCC2)c(C)n1-c1ccc(F)cc1	i	i	i	i	130	i
O=C(COc1cc2oc(=O)cc(-c3ccccc3)c2cc1Cl)NCCN1CCOCC1	nt	nt	i	nt	nt	nt
CC(=O)C1C(c2ccccc2)c2c(noc2C)CC1(C)O (stereo not drawn)	nt	nt	i	i	nt	3.2
Cc1cc(=O)[nH]c(Nc2ccc(N(C)C)cc2)n1	nt	nt	55	nt	nt	nt
CCOc1ccccc1OCCCC(=O)NNC(=O)c1nn(C)c(=O)c2ccccc12	nt	nt	i	nt	nt	nt
Cc1ccc(NC(=O)CCCc2ccccc2)nc1	i	i	i	i	138	i
O=C(NC1CCSc2ccccc21)c1cc(S(=O)(=O)N2CCOCC2)ccc1Cl (stereo not drawn)	nt	nt	i	nt	nt	nt
SMILES	NF-kB neuron act	APP 5'UTR act	AHR activator	MDM2 E3 inh	STAT1 activator	PERK inhibitor
N#CC(c1ccc(O)cc1)c1ncc(C(F)(F)F)cc1Cl (stereo not drawn)	i	i	i	i	i	i
CNC(=O)NC(=O)C(C)OC(=O)c1c2c(nc3ccccc13)/C(=C/c1cccs1)CC2 (stereo not drawn)	i	i	i	i	130	i
CC(Oc1ccccc1)C(=O)Nc1ccccc1O (stereo not drawn)	i	i	49	i	i	i
CCSc1nn2c(=O)c3ccccc3nc2s1	i	i	i	i	131	i
COc1cccc(Nc2nc(-c3ccc4c(c3)OCCO4)cs2)c1	i	161.8	71.7	i	147.6	i
O=C(Nc1nc2c(s1)CCCC2)c1cccnc1	4	i	i	i	139	i
COc1ccc(OC)c(CCNC(=O)C(C)n2nc(C)c3c(C)n(-c4ccc(C)cc4)nc3c2=O)c1 (stereo not drawn)	nt	nt	i	nt	nt	nt
NC(=O)NCCc1ccccc1	nt	nt	i	nt	nt	nt

Screening results (PubChem)
